Active and inactive are the calls of the source. The rule behind the calls is not given here.
Columns and labels:
[1] = molecular target: T1, Ribonuclease pancreatic (Bos taurus) (UniProt P61823); assay: Inhibition of bovine pancreatic RNase A assessed as change in pKa of His-12 by NMR spectroscopy
T1 sequence (whole entry): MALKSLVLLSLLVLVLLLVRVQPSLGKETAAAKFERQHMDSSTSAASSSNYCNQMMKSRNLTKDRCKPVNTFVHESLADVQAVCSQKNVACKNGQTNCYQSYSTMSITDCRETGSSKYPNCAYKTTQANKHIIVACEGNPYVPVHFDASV
Procedure, shortened: (§1)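 RNase A H/D exchanged in D2O (50 °C, 20 min, lyophilized, three cycles), redissolved in D2O with 0.17 M NaCl and 0.5 mM DSS; ligand:enzyme molar ratio 5:1; pH* 3–8 set with DCl/NaOD, uncorrected. 1H NMR at 400 MHz, 22.5 °C, 100 scans, 2 s acquisition; His C-2 shifts vs DSS fitted to titration equations for pKa; pK2 used.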

[2] = molecular target: T1, Ribonuclease pancreatic (Bos taurus); assay: Inhibition of bovine pancreatic RNase A assessed as change in pKa of His-105 by NMR spectroscopy; procedure, shortened: as §1
[3] = molecular target: T1, Ribonuclease pancreatic (Bos taurus); assay: Inhibition of bovine pancreatic RNase A assessed as change in pKa of His-119 by NMR spectroscopy; procedure, shortened: as §1
[4] = molecular target: T1, Ribonuclease pancreatic (Bos taurus); assay: Inhibition of bovine pancreatic RNase A assessed as tRNA degradation at 0.92 mM after 6 hrs using ethidium bromide staining by agarose gel-based assay
Procedure, shortened: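 RNase A (0.66 µM stock) preincubated with varying volumes of compound (0.92 mM stock) 6 h at 37 °C. Aliquots mixed with tRNA (5.0 mg/ml) and glycerol/bromophenol blue sample buffer, 30 min further incubation, then run on 1.1% agarose in TAE pH 8.0. Undegraded tRNA seen by ethidium bromide staining under UV.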

[5] = molecular target: T1, Ribonuclease pancreatic (Bos taurus); assay: Inhibition of bovine pancreatic RNase A assessed as tRNA degradation at 0.50 mM after 2 hrs by precipitation assay
Procedure, shortened: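 Bond precipitation method. RNase A with conjugate (1 mM stock) preincubated 2 h at 37 °C; aliquot added to tRNA (5 mg/ml) in Tris-HCl pH 7.5 with 5 mM EDTA and 0.5 mg/ml HSA, 30 min at 25 °C. Quenched with ice-cold 1.14 N perchloric acid/6 mM uranyl acetate, 30 min on ice, centrifuged; supernatant diluted, A260 compared to control.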

[6] = molecular target: T1, Ribonuclease pancreatic (Bos taurus); assay: Inhibition of bovine pancreatic RNase A at 5 uM by fluorescence assay
Procedure, shortened: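 Fluorimetric titration, 1 cm cuvette, excitation 295 nm: 5 µM ligand in 20 mM phosphate pH 7.0 with 50 mM NaCl, RNase A added stepwise to a final 17.5 µM; change in emission intensity followed.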

Ribonuclease pancreatic = molecular target: T2, Ribonuclease pancreatic (Bos taurus, UniProt P61823); assay: Inhibition of bovine pancreatic RNase A by spectrophotometric assay
T2 sequence (P61823 whole entry): T1 sequence (whole entry)

Activity [1] | Activity [2] | Activity [3] | Activity [4] | Activity [5] | Activity [6] | Ki (Ribonuclease pancreatic) [µM] | Compound
inactive | inactive | inactive |  |  |  |  | Cc1cn([C@H]2C[C@H](NC(=O)C(N)CC(C)C)[C@@H](CO)O2)c(=O)[nH]c1=O (stereo not given in full)
 |  |  | Active | Active | Active |  | Cc1cn([C@H]2C[C@H](NC(=O)C(N)Cc3c[nH]c4ccccc34)[C@@H](CO)O2)c(=O)[nH]c1=O (stereo not given in full)
 |  |  |  |  |  | 7 | Nc1ccn([C@@H]2O[C@H](CO)[C@@H](O)[C@H]2OP(=O)(O)O)c(=O)n1
 |  |  | Active | Active |  | 451 | Cc1cn([C@H]2C[C@H](NC(=O)C(N)Cc3ccc(O)cc3)[C@@H](CO)O2)c(=O)[nH]c1=O (stereo not given in full)

— ChEMBL document CHEMBL1154102, “Nucleoside-amino acid conjugates: An alternative route to the design of ribonuclease A inhibitors” (Bioorg Med Chem, 2009)
